Experimental data: ChEMBL document CHEMBL4665894, “Driving Potency with Rotationally Stable Atropisomers: Discovery of Pyridopyrimidinedione-Carbazole Inhibitors of BTK” (ACS Med Chem Lett, 2020)
pIC50: −log10 of the molar value. “And” between values parts separate entries of the source, which are not always exact repeats. Equal entries are not always repeated.

Columns and labels:
B cell = experiment: Antiproliferative activity against anti-IgM/IgG-induced human peripheral B cells; assay type: functional, cell-based
Summary of the method: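 B cell receptor stimulation of human peripheral B cells with anti-IgM/IgG (proliferation read-out), of human whole blood with anti-IgM (CD69 surface expression), and of mouse whole blood with anti-IgM/IgG (CD69 surface expression). IC50 reported as the mean of at least three determinations; for line 9 a single determination is also reported.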

[1] = AUC in mouse at 10 mg/kg, PO; assay type: ADME, organism-based; parameters: dose 10 mg/kg; details: in vivo
[2] = biological target: T1, Tyrosine-protein kinase BTK (Homo sapiens, UniProt Q06187); experiment: Inhibition of BTK in human Ramos B cells assessed as reduction in goat anti human IgM-stimulated calcium flux preincubated for 1 hr followed by goat anti human IgM addition and measured for 180 secs by FLIPR assay; assay type: cell-based
T1 sequence (Q06187 whole entry): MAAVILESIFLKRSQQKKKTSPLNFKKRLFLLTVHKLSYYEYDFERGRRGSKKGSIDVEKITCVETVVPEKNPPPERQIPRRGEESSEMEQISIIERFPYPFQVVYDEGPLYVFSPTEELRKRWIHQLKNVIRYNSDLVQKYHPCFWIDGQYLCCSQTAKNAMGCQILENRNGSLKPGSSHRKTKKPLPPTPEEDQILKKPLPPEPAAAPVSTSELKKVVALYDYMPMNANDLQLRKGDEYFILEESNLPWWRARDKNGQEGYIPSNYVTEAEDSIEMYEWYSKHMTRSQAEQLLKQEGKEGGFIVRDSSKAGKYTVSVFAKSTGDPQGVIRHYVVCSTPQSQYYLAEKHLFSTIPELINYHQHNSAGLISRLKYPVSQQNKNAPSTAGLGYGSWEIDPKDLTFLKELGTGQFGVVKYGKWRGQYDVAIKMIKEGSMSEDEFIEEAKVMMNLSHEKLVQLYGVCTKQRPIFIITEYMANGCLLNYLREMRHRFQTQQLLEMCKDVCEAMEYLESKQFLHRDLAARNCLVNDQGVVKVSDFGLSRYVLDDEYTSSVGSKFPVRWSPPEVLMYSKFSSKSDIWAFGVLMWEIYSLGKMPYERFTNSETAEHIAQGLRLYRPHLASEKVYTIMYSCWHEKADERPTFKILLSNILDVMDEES

[3] = Cmax in mouse at 10 mg/kg, PO; assay type: ADME, organism-based; parameters: route oral, dose 10 mg/kg; details: in vivo
[4] = biological target: T1, Tyrosine-protein kinase BTK; experiment: Inhibition of recombinant full-length His-tagged human BTK expressed in baculovirus expression system using fluoresceinated peptide as substrate incubated for 60 mins by fluorescence assay
[5] = biological target: T1, Tyrosine-protein kinase BTK; experiment: Inhibition of BTK in human whole blood assessed as reduction in goat anti human IgM/human IL4-stimulated CD69 cell surface expression on peripheral B cells incubated for 18 hrs by FACS analysis; assay type: tissue-based
Homo sapiens = species on record: Homo sapiens; experiment: Selectivity ratio of IC50 for JAK2 (unknown origin) to IC50 for recombinant full-length His-tagged human BTK expressed in baculovirus expression system
[6] = Stability of the compound in human whole blood assessed drug degradation at 0.5 uM incubated for 10 mins; assay type: ADME, tissue-based; details: read-out: Drug degradation
Summary of the method: (§1)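 Test compound spiked into human whole blood at 0.5 µM and incubated; remaining parent tracked over time, with samples at 10 min and at 2 h.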

[7] = Glutathione reactivity in human liver microsomes assessed as GSH-adduct formation at 10 uM incubated for 60 mins; assay type: ADME; details: 1 h
[8] = Stability of the compound in human whole blood assessed drug degradation at 0.5 uM incubated for 2 hrs; assay type: ADME, tissue-based; details: read-out: Drug degradation; summary of the method: as §1

For `Cc1c(-c2ccc(C(N)=O)c3[nH]c4cc(C(C)(C)O)ccc4c23)cccc1-n1cnc2ccccc2c1=O`, the pIC50 (B cell) was 8.10 and the AUC [1] was 80 µM·h.
With `Cc1c(-c2ccc(C(N)=O)c3[nH]c4cc(C(C)(C)O)ccc4c23)cccc1-n1c(=O)cc2c(F)cccn2c1=O` the AUC [1] was 28 µM·h, the pIC50 [2] was 7.72 and 7.74 and 7.85 and the Cmax [3] was 5.2 µM. The pIC50 [4] was 9.07, the pIC50 [5] was 7.12 and 7.04 and 7.10 and the Ratio IC50 (Homo sapiens) was 1100 and 500 and 870.
`COc1cccn2c(=O)n(-c3cccc(-c4ccc(C(N)=O)c5[nH]c6cc(C(C)(C)O)ccc6c45)c3C)c(=O)cc12` gave an AUC [1] of 4 µM·h, a pIC50 [2] of 7.72 and a Cmax [3] of 1.3 µM. For the same compound, the pIC50 [5] was 6.85 and the Ratio IC50 (Homo sapiens) was 1900.
With `Cc1c(-c2ccc(C(N)=O)c3[nH]c4cc(C(C)(C)O)ccc4c23)cccc1-n1c(=O)cc2cc(Cl)ccn2c1=O` the metabolised at 10 min, 0.5 µM [6] was over 85%, the Stabilty [7] was “Unstable” and the pIC50 [2] was 8.51. For the same compound, the pIC50 [4] was 9.31, the pIC50 [5] was 5.52 and the metabolised at 2 h, 0.5 µM [8] was 100%. The Ratio IC50 (Homo sapiens) was 1500.
`COc1ccn2c(=O)n(-c3cccc(-c4ccc(C(N)=O)c5[nH]c6cc(C(C)(C)O)ccc6c45)c3C)c(=O)cc2c1` showed an AUC [1] of 3.9 µM·h, a pIC50 [2] of 7.72 and a Cmax [3] of 1.3 µM. The pIC50 [5] was 6.85 and the Ratio IC50 (Homo sapiens) was 1600.
For `Cc1c(-c2ccc(C(N)=O)c3[nH]c4cc(C(C)(C)O)ccc4c23)cccc1-n1c(=O)cc2c(Cl)cccn2c1=O`, the AUC [1] was 23 µM·h, the Stabilty [7] was “Stable” and the pIC50 [2] was 7.92 and 7.74 and 7.89. For the same compound, the Cmax [3] was 3.5 µM, the pIC50 [5] was 6.92 and 7.11 and 7.16 and the Ratio IC50 (Homo sapiens) was 1400 and 1100 and 2500.
